# Results reported in ChEMBL document CHEMBL5724801, “EUbOPEN Chemogenomics Library - Multiplex” (2024).
# Several values for one entry are separate records, joined by “and”; a condition that tells them apart may be missing. Identical values can stand only once.
# Tested on: Fibroblast
# Assay: Multiplex assay against human fibroblast
# Type: toxicity, cell-based
# In short: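 Imaging took place on a CQ1 microscope at 37°C and 5% CO2 once compound had been added to live cells stained at seeding with Hoechst33342, BioTracker Green Microtubule Cytoskeleton Dye, MitoTracker Red and Annexin V Alexa Fluor 680. CellPathfinder machine-learning gating classed cells as Hoechst high-intensity objects or normal cells, classed normal cells as having healthy, pyknosed or fragmented nuclei, and classed pyknosed cells as mitotic or apoptotic. Tubulin, mitochondrial-mass and membrane-permeability phenotypes are per cents of the healthy-nucleus cells.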
# [1] = 12 h, 1 µM, compound concentration 1 uM
# [2] = 12 h, 10 µM, compound concentration 10 uM
# [3] = 24 h, 1 µM, compound concentration 1 uM
# [4] = 24 h, 10 µM, compound concentration 10 uM
# [5] = 48 h, 1 µM, compound concentration 1 uM
# [6] = 48 h, 10 µM, compound concentration 10 uM
compound,measurement,setting,value
CN(C)C(=O)Cn1cc(-c2ccc(-c3nnc4ccccn34)cc2)cn1,Population Apoptotic (%),[1],57% and 55%
same,Population Fragmented Nuclei (%),[1],18% and 20%
same,Population Healthy Nuclei (%),[1],60% and 58%
same,Population Hoechst High Intensity Objects (%),[1],5%
same,Population Membrane Permeable-Phenotype (%),[1],1% and 7%
same,Population Mitochondria Different-Phenotype (%),[1],3% and 7%
same,Population Mitotic Cells (%),[1],42% and 44%
same,Population Normal (%),[1],94%
same,Population Pyknosed Nuclei (%),[1],21% and 20%
same,Population Tubulin-Different-Phenotype (%),[1],22% and 42%
same,Total Cell Count,[1],139 and 152
same,Population Apoptotic (%),[2],52% and 39%
same,Population Healthy Nuclei (%),[2],63% and 38%
same,Population Hoechst High Intensity Objects (%),[2],3% and 8%
same,Population Membrane Permeable-Phenotype (%),[2],0% and 15%
same,Population Mitochondria Different-Phenotype (%),[2],6% and 18%
same,Population Mitotic Cells (%),[2],47% and 60%
same,Population Normal (%),[2],96% and 91%
same,Population Pyknosed Nuclei (%),[2],28% and 29%
same,Population Tubulin-Different-Phenotype (%),[2],31% and 70%
same,Total Cell Count,[2],140 and 123
same,Population Apoptotic (%),[3],56% and 54%
same,Population Fragmented Nuclei (%),[3],23%
same,Population Healthy Nuclei (%),[3],60%
same,Population Hoechst High Intensity Objects (%),[3],0% and 4%
same,Population Membrane Permeable-Phenotype (%),[3],2% and 4%
same,Population Mitochondria Different-Phenotype (%),[3],1% and 3%
same,Population Mitotic Cells (%),[3],43% and 45%
same,Population Normal (%),[3],99% and 95%
same,Population Pyknosed Nuclei (%),[3],16%
same,Population Tubulin-Different-Phenotype (%),[3],25% and 41%
same,Total Cell Count,[3],144 and 142
same,Population Apoptotic (%),[4],65% and 26%
same,Population Healthy Nuclei (%),[4],65% and 40%
same,Population Hoechst High Intensity Objects (%),[4],5% and 9%
same,Population Membrane Permeable-Phenotype (%),[4],2% and 10%
same,Population Mitochondria Different-Phenotype (%),[4],5% and 6%
same,Population Mitotic Cells (%),[4],34% and 73%
same,Population Normal (%),[4],94% and 90%
same,Population Pyknosed Nuclei (%),[4],24% and 22%
same,Population Tubulin-Different-Phenotype (%),[4],25% and 71%
same,Total Cell Count,[4],140 and 126
same,Population Apoptotic (%),[5],58% and 42%
same,Population Fragmented Nuclei (%),[5],22% and 28%
same,Population Healthy Nuclei (%),[5],61% and 52%
same,Population Hoechst High Intensity Objects (%),[5],1% and 5%
same,Population Membrane Permeable-Phenotype (%),[5],4% and 6%
same,Population Mitochondria Different-Phenotype (%),[5],4% and 2%
same,Population Mitotic Cells (%),[5],41% and 57%
same,Population Normal (%),[5],98% and 94%
same,Population Pyknosed Nuclei (%),[5],16% and 18%
same,Population Tubulin-Different-Phenotype (%),[5],29% and 46%
same,Total Cell Count,[5],151 and 147
same,Population Apoptotic (%),[6],52% and 60%
same,Population Fragmented Nuclei (%),[6],16% and 44%
same,Population Healthy Nuclei (%),[6],66% and 47%
same,Population Hoechst High Intensity Objects (%),[6],2% and 3%
same,Population Membrane Permeable-Phenotype (%),[6],0% and 18%
same,Population Mitochondria Different-Phenotype (%),[6],2% and 8%
same,Population Mitotic Cells (%),[6],47% and 40%
same,Population Normal (%),[6],97% and 96%
same,Population Pyknosed Nuclei (%),[6],17% and 7%
same,Population Tubulin-Different-Phenotype (%),[6],38% and 73%
same,Total Cell Count,[6],137 and 131
COC(=O)c1ccc2c(c1)NC(=O)/C2=C(\Nc1ccc(N(C)C(=O)CN2CCN(C)CC2)cc1)c1ccccc1 [NINTEDANIB],Population Apoptotic (%),[1],16.28% and 33.33%
same,Population Fragmented Nuclei (%),[1],16.48% and 7.77%
same,Population Healthy Nuclei (%),[1],59.09% and 77.67%
same,Population Hoechst High Intensity Objects (%),[1],0%
same,Population Membrane Permeable-Phenotype (%),[1],6.73% and 3.75%
same,Population Mitochondria Different-Phenotype (%),[1],17.31% and 10%
same,Population Mitotic Cells (%),[1],83.72% and 66.67%
same,Population Normal (%),[1],100%
same,Population Pyknosed Nuclei (%),[1],24.43% and 14.56%
same,Population Tubulin-Different-Phenotype (%),[1],38.46% and 36.88%
same,Total Cell Count,[1],176 and 206
same,Population Apoptotic (%),[2],40.91% and 35.76%
same,Population Fragmented Nuclei (%),[2],5.54% and 1.86%
same,Population Healthy Nuclei (%),[2],51.47% and 66.87%
same,Population Hoechst High Intensity Objects (%),[2],0.65% and 0%
same,Population Membrane Permeable-Phenotype (%),[2],29.11% and 30.65%
same,Population Mitochondria Different-Phenotype (%),[2],33.54% and 14.24%
same,Population Mitotic Cells (%),[2],59.09% and 64.24%
same,Population Normal (%),[2],99.35% and 100%
same,Population Pyknosed Nuclei (%),[2],43% and 31.26%
same,Population Tubulin-Different-Phenotype (%),[2],51.27% and 85.14%
same,Total Cell Count,[2],309 and 483
same,Population Apoptotic (%),[3],16.22% and 30%
same,Population Fragmented Nuclei (%),[3],15.92% and 9.59%
same,Population Healthy Nuclei (%),[3],65.67% and 76.71%
same,Population Hoechst High Intensity Objects (%),[3],0%
same,Population Membrane Permeable-Phenotype (%),[3],3.79% and 3.57%
same,Population Mitochondria Different-Phenotype (%),[3],8.33% and 10.71%
same,Population Mitotic Cells (%),[3],83.78% and 70%
same,Population Normal (%),[3],100%
same,Population Pyknosed Nuclei (%),[3],18.41% and 13.7%
same,Population Tubulin-Different-Phenotype (%),[3],31.82% and 40.48%
same,Total Cell Count,[3],201 and 219
same,Population Apoptotic (%),[4],45.74% and 54.65%
same,Population Fragmented Nuclei (%),[4],5.3% and 6.9%
same,Population Healthy Nuclei (%),[4],59.09% and 71.92%
same,Population Hoechst High Intensity Objects (%),[4],0.75% and 0%
same,Population Membrane Permeable-Phenotype (%),[4],12.18% and 13.36%
same,Population Mitochondria Different-Phenotype (%),[4],45.51% and 32.53%
same,Population Mitotic Cells (%),[4],54.26% and 45.35%
same,Population Normal (%),[4],99.25% and 100%
same,Population Pyknosed Nuclei (%),[4],35.61% and 21.18%
same,Population Tubulin-Different-Phenotype (%),[4],66.67% and 90.75%
same,Total Cell Count,[4],266 and 406
same,Population Apoptotic (%),[5],21.43% and 45%
same,Population Fragmented Nuclei (%),[5],19.15% and 12.93%
same,Population Healthy Nuclei (%),[5],74.89% and 78.45%
same,Population Hoechst High Intensity Objects (%),[5],0%
same,Population Membrane Permeable-Phenotype (%),[5],0.57% and 1.65%
same,Population Mitotic Cells (%),[5],78.57% and 55%
same,Population Normal (%),[5],100%
same,Population Pyknosed Nuclei (%),[5],5.96% and 8.62%
same,Population Tubulin-Different-Phenotype (%),[5],23.86% and 42.31%
same,Total Cell Count,[5],235 and 232
same,Population Apoptotic (%),[6],60.29% and 65.38%
same,Population Fragmented Nuclei (%),[6],8.47% and 8.93%
same,Population Healthy Nuclei (%),[6],64.11% and 83.57%
same,Population Hoechst High Intensity Objects (%),[6],0%
same,Population Membrane Permeable-Phenotype (%),[6],9.43% and 8.97%
same,Population Mitochondria Different-Phenotype (%),[6],44.65% and 33.45%
same,Population Mitotic Cells (%),[6],39.71% and 34.62%
same,Population Normal (%),[6],100%
same,Population Tubulin-Different-Phenotype (%),[6],58.49% and 91.72%
same,Total Cell Count,[6],248 and 347
